The results in this text go back to ChEMBL document CHEMBL1759890, “3,5-Disubstituted-indole-7-carboxamides: the discovery of a novel series of potent, selective inhibitors of IKK-β” (Bioorg Med Chem Lett, 2011).

The target of assay [1] is T1, Inhibitor of nuclear factor kappa-B kinase subunit beta (Homo sapiens, UniProt O14920).
T1 sequence (O14920 whole entry): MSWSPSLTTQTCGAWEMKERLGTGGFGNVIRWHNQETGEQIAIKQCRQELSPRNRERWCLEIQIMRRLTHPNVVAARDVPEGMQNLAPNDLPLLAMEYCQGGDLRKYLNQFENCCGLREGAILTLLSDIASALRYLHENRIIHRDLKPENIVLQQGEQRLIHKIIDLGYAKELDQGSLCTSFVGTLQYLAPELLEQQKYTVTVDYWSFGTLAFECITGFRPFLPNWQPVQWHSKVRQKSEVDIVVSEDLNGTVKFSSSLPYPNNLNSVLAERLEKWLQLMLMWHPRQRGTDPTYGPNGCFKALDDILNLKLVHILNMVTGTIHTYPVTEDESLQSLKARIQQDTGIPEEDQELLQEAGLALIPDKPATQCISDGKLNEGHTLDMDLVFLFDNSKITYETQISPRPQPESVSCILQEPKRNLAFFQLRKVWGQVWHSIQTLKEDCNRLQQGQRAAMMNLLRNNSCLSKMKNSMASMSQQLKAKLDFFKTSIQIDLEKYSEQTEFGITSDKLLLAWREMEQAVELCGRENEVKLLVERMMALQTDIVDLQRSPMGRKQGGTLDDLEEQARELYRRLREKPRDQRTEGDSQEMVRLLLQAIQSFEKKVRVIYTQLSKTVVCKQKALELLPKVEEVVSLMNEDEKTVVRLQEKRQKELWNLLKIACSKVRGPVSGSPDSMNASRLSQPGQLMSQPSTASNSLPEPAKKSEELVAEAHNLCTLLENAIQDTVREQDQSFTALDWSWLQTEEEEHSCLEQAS
The experiment in a line: Inhibition of IKK-beta in human A549 cells assessed as TNF-alpha-induced Nuclear factor-kappa-B nuclear translocation.

In assay [2] the target is T2, Inhibitor of nuclear factor kappa-B kinase subunit alpha (Homo sapiens, UniProt O15111).
T2 sequence (O15111 whole entry): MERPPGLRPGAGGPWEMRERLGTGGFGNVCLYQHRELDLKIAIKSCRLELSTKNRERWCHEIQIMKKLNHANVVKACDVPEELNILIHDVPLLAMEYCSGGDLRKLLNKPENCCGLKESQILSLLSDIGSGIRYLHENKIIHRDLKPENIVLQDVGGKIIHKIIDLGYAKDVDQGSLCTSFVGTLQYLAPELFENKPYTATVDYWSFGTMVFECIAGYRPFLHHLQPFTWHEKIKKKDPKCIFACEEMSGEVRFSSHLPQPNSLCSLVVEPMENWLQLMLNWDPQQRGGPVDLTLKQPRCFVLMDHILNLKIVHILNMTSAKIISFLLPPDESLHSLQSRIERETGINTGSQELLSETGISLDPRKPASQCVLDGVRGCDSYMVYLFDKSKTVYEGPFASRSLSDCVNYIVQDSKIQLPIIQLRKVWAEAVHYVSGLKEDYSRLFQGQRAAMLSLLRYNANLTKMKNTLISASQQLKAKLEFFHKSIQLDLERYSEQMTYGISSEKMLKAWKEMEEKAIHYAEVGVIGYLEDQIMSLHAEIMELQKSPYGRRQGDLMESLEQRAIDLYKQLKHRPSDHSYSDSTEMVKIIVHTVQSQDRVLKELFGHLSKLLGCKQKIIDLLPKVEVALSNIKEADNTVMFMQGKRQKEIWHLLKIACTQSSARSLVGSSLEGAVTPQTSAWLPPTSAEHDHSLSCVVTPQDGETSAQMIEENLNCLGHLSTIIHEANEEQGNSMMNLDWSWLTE
The experiment in a line: Inhibition of IKK-alpha. In a few lines:
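Done the same way as the IKK-β TR-FRET assay but with 6-His-tagged full-length IKK-α. Buffer is 50 mM HEPES, 10 mM MgCl₂, 1 mM CHAPS pH 7.4, 1 mM DTT, 0.01% w/v BSA. GST-IκBα substrate 25 nM final, ATP 1 μM final, DMSO below 5% final. Error about ±0.3 log units.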

For assay [3], the target named is Casein kinase I isoform epsilon (Homo sapiens, UniProt P49674). The experiment in a line: Binding affinity to CSNK1eplison assessed as dissociation constant.
In assay [4] the target is Tyrosine-protein kinase BTK (Homo sapiens, UniProt Q06187). The experiment in a line: Inhibition of BTK.
Assay [5] concerns the target T3, Receptor-type tyrosine-protein kinase FLT3 (Homo sapiens, UniProt P36888).
T3 sequence (P36888 whole entry): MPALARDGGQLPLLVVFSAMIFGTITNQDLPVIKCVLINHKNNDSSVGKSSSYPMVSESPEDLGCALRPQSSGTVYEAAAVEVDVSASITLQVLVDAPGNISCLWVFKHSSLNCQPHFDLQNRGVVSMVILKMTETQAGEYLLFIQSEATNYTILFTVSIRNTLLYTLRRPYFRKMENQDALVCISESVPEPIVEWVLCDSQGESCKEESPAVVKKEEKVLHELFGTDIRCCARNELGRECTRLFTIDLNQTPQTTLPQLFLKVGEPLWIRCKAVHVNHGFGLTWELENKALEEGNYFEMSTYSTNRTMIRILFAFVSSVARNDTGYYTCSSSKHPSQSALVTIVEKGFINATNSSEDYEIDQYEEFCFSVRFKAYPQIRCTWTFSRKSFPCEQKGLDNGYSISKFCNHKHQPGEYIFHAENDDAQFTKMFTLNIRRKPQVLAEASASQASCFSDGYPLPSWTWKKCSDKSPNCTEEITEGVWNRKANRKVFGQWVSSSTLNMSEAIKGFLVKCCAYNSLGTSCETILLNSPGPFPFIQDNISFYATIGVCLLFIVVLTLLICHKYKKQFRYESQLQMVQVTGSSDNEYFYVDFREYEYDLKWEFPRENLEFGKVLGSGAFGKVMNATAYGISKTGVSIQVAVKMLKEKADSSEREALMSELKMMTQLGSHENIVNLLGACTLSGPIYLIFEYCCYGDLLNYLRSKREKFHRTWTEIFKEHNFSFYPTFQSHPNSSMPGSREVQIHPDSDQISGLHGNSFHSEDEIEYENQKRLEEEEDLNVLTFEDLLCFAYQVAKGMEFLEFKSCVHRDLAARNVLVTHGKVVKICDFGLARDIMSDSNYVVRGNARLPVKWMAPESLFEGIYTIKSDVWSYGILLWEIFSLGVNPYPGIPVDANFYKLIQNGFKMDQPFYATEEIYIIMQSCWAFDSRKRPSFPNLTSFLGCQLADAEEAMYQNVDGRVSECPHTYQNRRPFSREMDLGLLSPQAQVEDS
The experiment in a line: Binding affinity to FLT3 assessed as dissociation constant.

Chain of Tyrosine-protein kinase BTK (Q06187 whole entry): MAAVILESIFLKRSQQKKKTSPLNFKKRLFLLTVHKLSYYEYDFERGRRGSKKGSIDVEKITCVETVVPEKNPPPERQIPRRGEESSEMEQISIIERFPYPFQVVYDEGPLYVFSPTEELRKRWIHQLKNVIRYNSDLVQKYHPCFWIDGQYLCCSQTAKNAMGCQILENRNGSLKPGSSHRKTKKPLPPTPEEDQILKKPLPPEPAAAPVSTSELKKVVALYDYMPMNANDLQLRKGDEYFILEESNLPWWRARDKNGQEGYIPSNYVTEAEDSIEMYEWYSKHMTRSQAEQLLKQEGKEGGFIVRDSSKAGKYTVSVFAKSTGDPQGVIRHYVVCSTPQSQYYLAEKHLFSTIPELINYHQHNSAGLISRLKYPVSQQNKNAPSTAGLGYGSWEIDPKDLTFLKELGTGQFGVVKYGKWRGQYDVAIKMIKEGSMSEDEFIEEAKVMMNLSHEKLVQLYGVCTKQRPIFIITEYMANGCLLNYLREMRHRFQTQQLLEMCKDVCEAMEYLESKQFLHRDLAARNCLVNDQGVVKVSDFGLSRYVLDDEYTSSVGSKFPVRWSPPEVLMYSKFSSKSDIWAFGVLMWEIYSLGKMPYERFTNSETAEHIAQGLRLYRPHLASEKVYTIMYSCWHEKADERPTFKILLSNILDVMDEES
Chain of Casein kinase I isoform epsilon (P49674 whole entry, canonical isoform): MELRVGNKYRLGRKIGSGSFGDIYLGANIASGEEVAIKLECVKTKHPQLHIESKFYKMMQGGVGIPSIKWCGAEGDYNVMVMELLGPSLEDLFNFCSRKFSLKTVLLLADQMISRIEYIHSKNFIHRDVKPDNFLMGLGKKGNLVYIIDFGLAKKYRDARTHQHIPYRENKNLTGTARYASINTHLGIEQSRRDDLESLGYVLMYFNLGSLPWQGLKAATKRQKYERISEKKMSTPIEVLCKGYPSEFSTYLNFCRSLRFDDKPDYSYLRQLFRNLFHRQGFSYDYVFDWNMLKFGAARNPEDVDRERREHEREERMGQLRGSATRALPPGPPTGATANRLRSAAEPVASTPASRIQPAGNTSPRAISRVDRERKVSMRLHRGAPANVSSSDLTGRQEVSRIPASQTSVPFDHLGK

Regarding `CCCS(=O)(=O)N1CCC(c2c[nH]c3c(C(N)=O)cc(-c4ccccc4)cc23)CC1`, the IC50 in assay [1] was 158 nM; in assay [2], 2000 nM; in assay [4] it was 1580 nM. The results for the Kd in assay [3] and in assay [5] were 1580 nM and 1260 nM, respectively.

By IC50 is commonly meant the concentration needed to halve the response being measured. For orientation: Kd means the equilibrium constant for the complex coming apart.
